Measured values as given in ChEMBL document CHEMBL4513216, “Probing the Open Global Health Chemical Diversity Library for Multistage-Active Starting Points for Next-Generation Antimalarials” (ACS Infect Dis, 2020).

assay: Toxicity liver stage against HepG2, at 10uM; type: cell-based; design: test concentration 10 uM, cell line HepG2-A16-CD81EGFP; settings: human, HepG2-A16-CD81EGFP cells; read-out: INHIBITION
Summary of the method: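 Uninfected HepG2-A16-CD81EGFP cells, 3 × 10^3 per well, 1536-well, plated on prespotted compound at 10 μM final, parasite-free screening media added to match infected plates; puromycin 10 μM positive, DMSO 0.5% negative; run in parallel with 48 h PbLuc assay at 37 °C, 5% CO2; viability by CellTiter-Glo luminescence, normalized to controls.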

SMILES	cytotoxicity at 10 µM [%]
O=C(CCNC(=O)c1ccc(Cl)cc1)NCc1nc(C2CC2)no1	0.648
COc1ccc(-c2cc(C[C@@H]3C[C@H](N(C)C)C3(C)C)no2)cc1	-1.3
CN(C)CCNc1c(-c2ccccc2)c(=O)c1=O	-9.11
O=C(NCCc1nccs1)[C@H](c1ccccc1)n1cnnn1	-0.607
CCOCC(=O)N1C[C@H]2CN(CC3CC3)C(=O)[C@H]2C1	3.94
CC(C)NC(=O)N1CCCC2(CCN(c3ccccc3)C2=O)C1 (configuration not stated)	-2.22
CN(C)CCO[C@H]1CN(C(=O)c2ccc3c(c2)OCO3)[C@@H]2COC[C@H]12	-151
O=C(N1CCOCC1)N1CC[C@H]2[C@@H]1CCC(=O)N2c1ccccc1	6.53
COCCNC(=O)CSCc1nc(O)c2cc(C(C)C)sc2n1	-3.46
CCOC(=O)CC(c1ccc(OC)c(OC)c1)c1c(O)n[nH]c1C (configuration not stated)	1.64
Cc1cc(C)c2c(c1)C1(CC(=O)Nc3c1cnn3C(C)C)C(=O)N2 (configuration not stated)	-2.51
COC(=O)CNC(=O)CSCc1nc(O)c2cc(C(C)C)sc2n1	7.72
COCC1CC2(CCN(C(=O)c3ccc(OC)c(Cl)c3)CC2)CO1 (configuration not stated)	15.4
COC(=O)Cn1ccc(=O)c2ccc(OC)cc21	-20.7
CC(=O)N1CCOCC(Cc2ccc3c(ccn3C)c2)C1 (configuration not stated)	4.3
Cc1ncc(-c2ccncc2)c(C2CCN(C(=O)c3ccco3)CC2)n1	4
CC(C1CC1)N(C(=O)CNc1ccc(C#N)cc1)C1CC1 (configuration not stated)	-5.28
O=C(NCc1ccnc(OCC(F)(F)F)c1)NCC1CCCO1 (configuration not stated)	-4.05
Cc1noc(CN(CCO)Cc2cc(Br)ccc2F)n1	2.2
Cc1ccc(C2CN(CCCS(=O)(=O)C(C)C)CCO2)c(C)c1 (configuration not stated)	-2.36
OC(CNCCc1nnc2ccccn12)c1ccc2c(c1)OCO2 (configuration not stated)	4.06

SMILES	cytotoxicity at 10 µM [%]
O=S1(=O)CCC(c2nnc(-c3cnc4onc(C5CCCC5)c4c3)o2)C1 (configuration not stated)	1.84
Cc1csc(C(C)(C)NCCCS(C)(=O)=O)n1	6.11
CC(C)CCc1noc(CN2CCCC(CNS(N)(=O)=O)C2)n1 (configuration not stated)	2.48
CCC(C)NC(=O)Nc1cccc(OCCCC#N)c1 (configuration not stated)	-2.01
NC(=O)C(NC(=O)COCCc1ccccc1)c1ccccc1F (configuration not stated)	-11
O=C(NCCN1CCOCC1)NCc1ccccc1-n1cccn1	-6.32
CC(=O)N1CCN(C(=O)c2c(Cl)c3ccccc3n2C)CC1	12.5
Cc1ncncc1C(=O)N1CCCC(n2ccnc2C)C1 (configuration not stated)	-2.17
CCOc1ccc(C(=O)N(C)C)cc1NC(=O)c1ccsc1	-0.12
O=C(C1CCCOC1)N1CCCc2ccccc21 (configuration not stated)	10.1
O=C(CN1CCS(=O)(=O)CC1)NCc1cccc(Br)c1	6.32
C[S+]([O-])c1nncn1CCc1ccccc1 (configuration not stated)	-12.6
Cc1ccc(N(C)C2CCN(C(=O)c3n[nH]c4c3CCC4)CC2)nn1	8
Cc1ccc(Br)cc1C(=O)Nc1cc(C(N)=O)n(C)c1	1.41
CC(C)OCc1noc(C2CC=CC2)n1	16.5
CN(C)CC1CN(Cc2c(Cl)ccc3cccnc23)CCO1 (configuration not stated)	4.2
c1cc(CN2CCCC2)ccc1CNc1cncc2nnnn12	3.99
CN(C)Cc1nc(C2(NC(=O)Nc3ccccc3)CCCC2)no1	-0.871
COCCNC(=O)N1CC(Cc2ccccc2F)C1	-6.4
CC(C)(C)OC(=O)N1CCN(S(=O)(=O)CCCC#N)C2(CCCCC2)C1	-6.1
O=C(CCc1ccccc1)Nc1ncccc1OC(F)F	-3.45

SMILES	cytotoxicity at 10 µM [%]
CSC(C)C(=O)NCCCc1cc(N)n(-c2ccccc2)n1 (configuration not stated)	3.25
CO[C@H]1C[C@@H](O)C12CCN(C(=O)NCc1ccco1)CC2	-2.04
Nc1nccc(-c2cccc3ccnn23)n1	-3.81
COc1ccccc1-c1ncc(CN2CCCC(CCC(N)=O)C2)s1 (configuration not stated)	-6.34
O=C(CN1CCCCCC1)NCc1ccc2[nH]c(=O)[nH]c2c1	-2.86
COc1cccc2c1OCC(CNC(=O)Cc1csc(C(C)=O)c1)C2 (configuration not stated)	-146
COCc1cc(N2C[C@@H](C)[C@](O)(C3CC3)C2)ncn1	3.73
Cc1ccc(C#N)c(N2CCC3(CCCN(C4CCOCC4)C3=O)C2)n1 (configuration not stated)	-125
O=C(CCCN1CCCCC1)NC(C(=O)O)c1cccc(F)c1 (configuration not stated)	1.91
O=C(NC1CC1)c1ccnc(-c2cc(NCCO)nc3[nH]ccc23)c1	5.61
CCn1c(C2CCCN(Cc3ccc4ccccc4n3)C2)nn(C)c1=O (configuration not stated)	0.687
CCCn1ncc(C(=O)N2CCN(C3Cc4ccccc4C3)CC2)c1C	-139
CC(=O)N1CCCN(c2nccc(-c3c(C)nn(C)c3C)n2)CC1	9.21
O=C(C1CC1)N1CCCN(c2ncnc3c2CCNCC3)CC1	5.52
COc1cccc2c(=O)n(Cc3cccnc3)cnc12	-7.85
CN(CC(C)(C)C)c1ccc(C(=O)NCCCc2ccccn2)cn1	-49.1
CC1(C(=O)NCc2cccnc2Oc2ccc(F)cc2F)CCCNC1 (configuration not stated)	-5.68
CC(C)c1cc(NC(=O)c2ccncc2)[nH]n1	-0.396
COc1ccc(C(=O)N(C)Cc2c(C)noc2C)cn1	-12.9
O=C(NCCn1nc2ccccn2c1=O)c1sccc1-c1ccccc1	-12.7
CN(Cc1noc(C2CC2)n1)C1CCN(Cc2ccc(F)c(F)c2)C1 (configuration not stated)	-0.279

SMILES	cytotoxicity at 10 µM [%]
CCOCCN1CCN(CC(=O)N2CCC2)CC1CC (configuration not stated)	-2.15
c1ccc(-c2nc(CNCCn3cccn3)cs2)cc1	-1.56
CSC(C)C(=O)N1CCCN(Cc2cnn(C(C)C)c2)CC1 (configuration not stated)	-6.29
CC(NC(=O)N(C)CCCOc1ccc(F)cc1)c1nncn1C (configuration not stated)	2.48
Cc1cnn(CC2CCCCN2CC(=O)Nc2c(C)n[nH]c2C)c1 (configuration not stated)	1.8
COc1ccc(C(=O)N2CCC(Nc3ccc(C)nn3)CC2)c(F)c1	1.15
C[C@@H](NC(=O)c1cccs1)c1onc(-c2cccnc2)c1C(=O)O	6.09
CN(C)CCN1CCCC12CCN(C(=O)c1ccco1)CC2	1.49
O=C(O)[C@]12CCCN(Cc3ccncc3)C[C@H]1CN(c1ncccn1)C2	2.59
COc1ncnc2c1CCN(Cc1nccs1)CC2	8.73
Cn1cc(CN2CC[C@H]3O[C@H](C(=O)NCc4ccco4)CC[C@H]32)cn1	-1.85
CCO[C@H]1CO[C@@]2(CCN(Cc3ccc4c(c3)OCO4)C2)C1	0.493
CC(=O)N1CCC2(CCN(Cc3ccccn3)C2=O)C1 (configuration not stated)	0.0869
Cc1nn(C)c(N(C)C)c1CNC1CCc2c(F)cccc21 (configuration not stated)	-5.87
CC(C)[C@H](N)C(=O)N1CCSc2ccccc2C1	-5.53
Cc1cc(C)c(CNCC(O)c2ccc(F)c(F)c2)c(C)c1 (configuration not stated)	6.59
CC(C)C(=O)N1CC[C@@H]2[C@H](CC1)N(Cc1cccnc1)CCS2(=O)=O	-7.77
Cc1ccc(-n2cc3[nH]c(=O)[nH]n3c2=O)cc1	1.22
CC(=O)Nc1c(C)noc1C=Cc1ccc(S(=O)(=O)N2CCCC2)cc1	0.931
